Active and inactive are the calls of the source. No cut-off for these calls is given here. Residues, ends and D or L forms follow the SMILES beside them. *: point of attachment. Succinyl(O17-estradiol) = C[C@]12CC[C@@H]3c4ccc(O)cc4CC[C@H]3[C@@H]1CC[C@@H]2OC(=O)CCC(=O)*

Data set [1] in a line: Stability in presence of pepsin at 37 degC after 90 mins. It counts as ADME. To be noted: isolated protein, 1.5 h.
The test system of data set [2] is Mus musculus. Put plainly: Toxicity in ovariectomized ICR mouse assessed as effect on uterine weight at 110.3 nmol/kg, po treated for 4 weeks measured after 1 day of last treatment. It counts as organism-based. The following applies: in vivo, 24 h. The method, boiled down: (§1)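 OVX mice dosed orally once daily with 110.3 nmol/kg in 0.5% carboxymethylcellulose for 4 weeks. The day after the last dose, mice were anesthetized with pentobarbital (40.0 mg/kg ip) and killed; uteri, lungs, livers and spleens were removed and weighed directly and their morphology noted.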

For data set [3], the system named is Mus musculus. Put plainly: Antiosteoporosis activity in ovariectomized ICR mouse assessed as phosphorous level in serum at 110.3 nmol/kg, po treated for 4 weeks measured after 1 day of last treatment by molybdenum blue method. Format: functional. The method, boiled down:
(§2)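 Ovariectomized female mice dosed orally with 110.3 nmol/kg in 0.5% carboxymethylcellulose once daily for 4 weeks, starting day 5 after surgery. Blood taken from the orbit the day after the last dose, stood 30 min, centrifuged 3000g for 20 min, serum stored at −20 °C. Calcium read by o-methylphenolphthalein complexone; phosphorus by molybdenum blue.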

Data set [4] relates to Mus musculus. Put plainly: Toxicity in ovariectomized ICR mouse assessed as spleen weight at 110.3 nmol/kg, po treated for 4 weeks measured after 1 day of last treatment. Format: organism-based. The following applies: in vivo, 24 h. The essentials: as §1
The test system of data set [5] is Mus musculus. The data set is described as follows: Antiosteoporosis activity in ovariectomized ICR mouse assessed as mineral content in femur at 110.3 nmol/kg, po treated for 4 weeks measured after 1 day of last treatment. It counts as functional. The method, boiled down: (§3)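 Female mice, ovariectomized (sham: laparotomy only); from day 5 post-surgery dosed orally once daily with 110.3 nmol/kg in 0.2 ml 0.5% carboxymethylcellulose for 4 weeks (vehicle to OVX/sham). Left femur taken the day after the last dose, cleaned of muscle, length measured, defatted in chloroform–methanol (2:1, 2×3 h), dried 120 °C 6 h and weighed, ashed 800 °C 8 h and weighed. Mineral content = ash/dry weight; femur ash dissolved in 6 N HCl, diluted, calcium by o-methylphenolphthalein complexone. n = 12.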

Data set [6] has as its system Mus musculus. Put plainly: Toxicity in ovariectomized ICR mouse assessed as liver weight at 110.3 nmol/kg, po treated for 4 weeks measured after 1 day of last treatment. It counts as organism-based. To be noted: in vivo, 24 h. The method, boiled down: as §1
The test system of data set [7] is Mus musculus. The data set is described as follows: Antiosteoporosis activity in ovariectomized ICR mouse assessed as weight of dry femur at 110.3 nmol/kg, po treated for 4 weeks measured after 1 day of last treatment. It counts as functional. The method, boiled down:
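Left femur taken the day after the last dose, cleaned of muscle, length measured, defatted in chloroform–methanol (2:1, 2×3 h), dried 120 °C 6 h and weighed, ashed 800 °C 8 h and weighed. Mineral content = ash/dry weight; femur ash dissolved in 6 N HCl, diluted, calcium by o-methylphenolphthalein complexone. n = 12.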

Data set [8] has as its system Mus musculus. Put plainly: Toxicity in osteoporotic female mouse at 0.11 umol/kg, po. It counts as organism-based. The following applies: in vivo.
The subject of data set [9] is Mus musculus. Put plainly: Antiosteoporosis activity in ovariectomized ICR mouse assessed as calcium level in serum at 110.3 nmol/kg, po treated for 4 weeks measured after 1 day of last treatment by o-methyl-phenolphthalein method. It counts as functional. The method, boiled down:
as §2

The subject of data set [10] is Mus musculus. The data set is described as follows: Antiosteoporosis activity in ovariectomized ICR mouse assessed as phosphorous content in femur at 110.3 nmol/kg, po treated for 4 weeks measured after 1 day of last treatment by molybdenum blue method. Format: functional.
Data set [11] concerns Mus musculus. The data set is described as follows: Toxicity in ovariectomized ICR mouse assessed as lung weight at 110.3 nmol/kg, po treated for 4 weeks measured after 1 day of last treatment. It counts as organism-based. To be noted: in vivo, 24 h. The essentials:
as §1

The test system of data set [12] is Mus musculus. Put plainly: Antiosteoporosis activity in ovariectomized ICR mouse assessed as weight of femur ash at 110.3 nmol/kg, po treated for 4 weeks measured after 1 day of last treatment. Format: functional. The method, boiled down: as §3
Data set [13] concerns Mus musculus. The data set is described as follows: Antiosteoporosis activity in ovariectomized ICR mouse assessed as calcium content in femur at 110.3 nmol/kg, po treated for 4 weeks measured after 1 day of last treatment by o-methyl-phenolphthalein. It counts as functional. The method, boiled down: as §3
In data set [14] the test system is Mus musculus. The data set is described as follows: Toxicity in ovariectomized ICR mouse assessed as effect on tail bleeding time at 110.3 nmol/kg, po treated for 4 weeks measured after 30 mins of last treatment. It counts as organism-based. The following applies: in vivo, 0.5 h. The method, boiled down: (§4)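 OVX mice received 110.3 nmol/kg orally in 0.5% carboxymethylcellulose daily for 4 weeks. At 30 and 90 min after the last dose, a 2 mm tail cut was made with the mouse in a tube holder; blood was blotted every 30 s until bleeding stopped, and the time was recorded as bleeding time.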

Data set [15] concerns Mus musculus. Put plainly: Antiosteoporosis activity in osteoporotic female mouse at 0.11 umol/kg, po. Format: functional, organism-based. The essentials: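 Dose-finding pre-treatment: series of oral doses given to osteoporotic female mice; ex vivo anti-osteoporosis activity assessed to assign a general dose for all later experiments.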
In data set [16] the test system is Mus musculus. The data set is described as follows: Antiosteoporosis activity in ovariectomized ICR mouse assessed as length of femur at 110.3 nmol/kg, po treated for 4 weeks measured after 1 day of last treatment. Format: functional. The essentials: as §3
The test system of data set [17] is Mus musculus. Put plainly: Toxicity in ovariectomized ICR mouse assessed as kidney weight at 110.3 nmol/kg, po treated for 4 weeks measured after 1 day of last treatment. It counts as organism-based. The following applies: in vivo, 24 h.
In data set [18] the test system is Mus musculus. The data set is described as follows: Toxicity in ovariectomized ICR mouse assessed as effect on tail bleeding time at 110.3 nmol/kg, po treated for 4 weeks measured after 90 mins of last treatment. Format: organism-based. To be noted: in vivo, 1.5 h. The method, boiled down:
as §4

Data set [19] in a line: Stability in presence of pepsin at 37 degC after 4 hrs. To be noted: isolated protein. It counts as ADME.
The species entered for data set [20] is Mus musculus. The data set is described as follows: Inhibition of ADP-induced platelet aggregation in osteoporotic female mouse by ex vivo platelet aggregation assay. Format: functional, organism-based.
The species named for data set [21] is Mus musculus. Put plainly: Inhibition of PAF-induced platelet aggregation in osteoporotic female mouse by ex vivo platelet aggregation assay. It counts as functional, organism-based.
In data set [22] the test system is Mus musculus. Put plainly: Antiosteoporosis activity in osteoporotic female mouse at 4 umol/kg, po. Format: functional, organism-based.

For the compound `N=C(N)NCCC[C@H](N)C(=O)NCC(=O)N[C@@H](CC(=O)O)C(=O)N[C@@H](Cc1ccccc1)C(=O)O` (H-RGDF-OH), the Stability entry in [1] is “Unstable”.
With `C[C@]12CC[C@@H]3c4ccc(O)cc4CC[C@H]3[C@@H]1CC[C@@H]2OC(=O)CCC(=O)N[C@@H](CCCNC(=N)N)C(=O)NCC(=O)N[C@@H](CC(=O)O)C(=O)N[C@@H](Cc1ccccc1)C(=O)N[C@@H](CCCNC(=N)N)C(=O)NCC(=O)N[C@@H](CC(=O)O)C(=O)N[C@@H](Cc1ccccc1)C(=O)O` ({Succinyl(O17-estradiol)}-RGDFRGDF-OH), the Activity in the data set with Mus musculus [2] is recorded as 0.06 g; in the data set with Mus musculus [3], 3.01 mM; in the data set with Mus musculus [4], 0.135 g; with Mus musculus [5], 0.625%; with Mus musculus [6], 1.266 g; in the data set with Mus musculus [7] it was 56.6 mg. Besides, the Activity entry in the data set on Mus musculus [8] is recorded as “Non-toxic”; with Mus musculus [9], 3.01 mM; in the data set with Mus musculus [10], 21.56%; in the data set with Mus musculus [11], 0.109 g; with Mus musculus [12] it was 36.87 mg; in the data set on Mus musculus [13], 64.36%. The Activity in the data set on Mus musculus [16] is 1.64 cm; in the data set with Mus musculus [17], 0.16 g. For the same compound, the Time in the data set on Mus musculus [14] was determined as 584 s; in the data set with Mus musculus [18], 571 s. Besides, in the data set with Mus musculus [15], the outcome was Active.
On to H-RGDFRGDF-OH, for which the Stability result in data set [19] is “Stable”. In addition, the IC50 in the data set listed under Mus musculus [20] was determined as 0.31 µmol/kg; in the data set filed under Mus musculus [21], 0.26 µmol/kg. Also, the result in the data set with Mus musculus [22] was inactive.
As to `C[C@]12CC[C@@H]3c4ccc(O)cc4CC[C@H]3[C@@H]1CC[C@@H]2OC(=O)CCC(=O)N[C@@H](CCCNC(=N)N)C(=O)NCC(=O)N[C@@H](CC(=O)O)C(=O)N[C@@H](CO)C(=O)O` ({Succinyl(O17-estradiol)}-RGDS-OH), the Activity is 0.063 g with Mus musculus [2]; 3.01 mM with Mus musculus [3]; 0.15 g in the data set on Mus musculus [4]; 0.604% in the data set with Mus musculus [5]; 1.537 g in the data set with Mus musculus [6]; 53.78 mg in the data set with Mus musculus [7]. Besides, the Activity in the data set on Mus musculus [9] was determined as 3.18 mM; with Mus musculus [10], 20.37%; in the data set on Mus musculus [11], 0.12 g; in the data set on Mus musculus [12], 34.17 mg; in the data set with Mus musculus [13], 59.34%; in the data set on Mus musculus [16], 1.659 cm. In the data set on Mus musculus [17], the Activity stood at 0.182 g. For the same compound, the Time with Mus musculus [14] came out at 575 s; in the data set with Mus musculus [18] it was 561 s.
With `C[C@]12CC[C@@H]3c4ccc(O)cc4CC[C@H]3[C@@H]1CC[C@@H]2OC(=O)CCC(=O)N[C@@H](CCCNC(=N)N)C(=O)NCC(=O)N[C@@H](CC(=O)O)C(=O)N[C@@H](CO)C(=O)N[C@@H](CCCNC(=N)N)C(=O)NCC(=O)N[C@@H](CC(=O)O)C(=O)N[C@@H](CO)C(=O)O` ({Succinyl(O17-estradiol)}-RGDSRGDS-OH), the Activity came to 0.065 g with Mus musculus [2]; 2.6 mM in the data set on Mus musculus [3]; 0.149 g in the data set with Mus musculus [4]; 0.625% in the data set on Mus musculus [5]; 1.479 g in the data set with Mus musculus [6]; 56.41 mg in the data set on Mus musculus [7]. Also, the Activity in the data set on Mus musculus [9] amounted to 3 mM; in the data set on Mus musculus [10] it was 21.4%; with Mus musculus [11], 0.116 g; with Mus musculus [12], 36.48 mg; in the data set with Mus musculus [13], 65.16%; in the data set on Mus musculus [16] it was 1.665 cm. The Activity in the data set with Mus musculus [17] is 0.174 g. For the same compound, the values for the Time in the data set on Mus musculus [14] and in the data set on Mus musculus [18] were 562 s and 556 s, respectively.
